Most compounds without a hit are left out; they make up all but 1.8% or so of the library.
Apaf1 inhib – inhibitors of human Apaf-1 apoptosome; O14727; reconstituted apoptosome caspase-3 activity, DEVD-Rh110 fluorescence; inhibition, % at 20 µM; actives 0.71% (n = 330,000); AID 489030; active means inhibition of at least 40% at 20 µM;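 further: plate controls were DMSO wells for no effect and DEVD-CHO caspase inhibitor wells for full effect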
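System: Apoptosome proteins | Medium: Hepes pH 7.5 with detergent and BSA | Also added: Cytochrome c trigger plus (Z-DEVD)2-Rh110 caspase-3 substrate | Incubation: 30 min compound preincubation, 50 min activation, room temperature | Detection: Rhodamine 110 fluorescence at Ex 480/Em 540 nm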
CTSL1 counter – cathepsin L1 inhibition, PFM18AAP counter-screen; recombinant F. hepatica cathepsin L1, Z-Leu-Arg-MCA fluorescence; actives 0.49% (n = 300,000); inhibition, % at 5.96 µM;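 active means inhibition above the mean of all tested compounds plus 3 SD, set per screening campaign, cut at about 17% in these data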;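 further: 0% = plate median of test compound wells and 100% = 1 µM Z-Phe-Ala-diazomethylketone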
GSTO1 inh – blocks human GSTO1 in RBBP9 counter-screen | actives 1.1% (n = 300,000) | recombinant GSTO1, activity-based probe fluorescence polarization | P78417 | AID 1974 | inhibition, % at 5.96 µM;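 active means inhibition above the campaign mean inhibition plus 3 SD, cut at about 35% in these data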;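 further: 0% = GSTO1-1 with DMSO and 100% = wells lacking GSTO1-1 enzyme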
Target sequence (P78417 whole entry, looked up): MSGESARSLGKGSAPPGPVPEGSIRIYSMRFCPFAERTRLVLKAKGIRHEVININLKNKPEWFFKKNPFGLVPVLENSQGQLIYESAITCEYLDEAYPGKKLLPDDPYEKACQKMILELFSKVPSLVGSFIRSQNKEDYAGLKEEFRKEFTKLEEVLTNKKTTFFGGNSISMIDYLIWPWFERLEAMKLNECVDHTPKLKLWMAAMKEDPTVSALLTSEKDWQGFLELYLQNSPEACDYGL
PAD4 FP inh – inhibitors of human PAD4; Q9UM07; actives 0.41% (n = 330,000); AID 485272; inhibition, % at 6.36 µM; recombinant PAD4, RCA probe fluorescence polarization;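 active means percent inhibition above a cutoff equal to the mean of all tested compounds plus 3 SD, cut at about 15% in these data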;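 further: 0% = PAD4 with RCA probe and DMSO and 100% = probe without PAD4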
TDP2 inh – TDP2 (human) inhibition, absorbance primary screen. O95551. inhibition, % at 12.8 µM. AID 720702. recombinant TDP2, T5PNP hydrolysis, p-nitrophenol absorbance 415 nm. actives 0.34% (n = 370,000);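 active means inhibition above the mean of all tested compounds plus 3 SD, set per campaign, cut at about 25% in these data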;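 further: 0% = DMSO with enzyme and 100% = buffer with substrate but no TDP2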
Target sequence (O95551 whole entry, looked up): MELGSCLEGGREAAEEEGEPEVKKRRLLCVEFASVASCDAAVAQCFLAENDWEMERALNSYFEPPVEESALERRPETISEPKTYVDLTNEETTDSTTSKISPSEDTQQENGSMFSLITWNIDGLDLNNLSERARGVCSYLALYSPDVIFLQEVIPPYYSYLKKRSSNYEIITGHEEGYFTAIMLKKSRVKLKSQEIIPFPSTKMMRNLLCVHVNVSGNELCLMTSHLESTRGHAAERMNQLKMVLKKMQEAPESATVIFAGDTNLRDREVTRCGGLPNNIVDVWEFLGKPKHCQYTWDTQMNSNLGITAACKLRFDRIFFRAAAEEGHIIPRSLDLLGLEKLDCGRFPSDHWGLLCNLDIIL
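System – recombinant human TDP2 · Quantity – TDP2 enzyme at 120 nM final · Doses – single concentration, 12.8 µM nominal, with 1% DMSO · Incubation – 2 h at 37 °C · Measured by – epi absorbance of p-nitrophenol freed from T5PNP by hydrolysis · Read-out – % inhibition relative to enzyme-containing and enzyme-free wells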
Apaf-1 inh conf – confirmation of Apaf-1 inhibitors. shares compounds with Apaf1 inhib. reconstituted apoptosome, caspase-3 DEVD-Rh110 fluorescence. inhibition, % at 20 µM. actives 25% (n = 1,800);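 active means mean inhibition of at least 40% at 20 µM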;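 further: plate controls were DMSO wells for no effect and DEVD-CHO caspase inhibitor control wells for full effect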
Rh110 quench – Rh110 signal interference in Apaf-1 inhibitor counter-screen | shares compounds with Apaf1 inhib | Rh110 fluorescence interference, quenched caspase reaction | activation (fluorescence interference), % at 20 µM | 1,800 tested, under 10 active | AID 504615;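 active means signal rise of 40% or more at 20 µM, treated as a fluorescence artifact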
Fluor interf inh – Apaf-1 inhibitor counter-screen fluorescence artifact. IC50, µM. 460 tested, under 10 active. fluorescence interference counterscreen, Apaf-1 assay format. shares compounds with Apaf1 inhib; call rule not given here
* hit, by the source's call; nt = not tested or not shown.

SMILES	Apaf1 inhib	CTSL1 counter	GSTO1 inh	PAD4 FP inh	TDP2 inh	Apaf-1 inh conf	Rh110 quench	others
COc1ccc(C)cc1NC(=O)C(OC(=O)CNC(=O)c1ccc(Oc2ccccc2)cc1)c1ccccc1 (stereo not given)	19	16	-4	-1	-9	nt	nt
Nc1ccc2nc3c(c(Cl)c2c1)CCCC3	64*	-11	9	2	-7	23	2
Cc1ccc(CN2CCCCC(NC(=O)c3cccc(F)c3)C2=O)cc1 (stereo not given)	nt	nt	nt	nt	7	nt	nt
COc1cc(OC)cc(-c2sc3ccc(OC)cc3c2C#CC2(N)CCCCC2)c1	67*	nt	nt	-4	8	23	2
O=C(COc1ccccc1)N1CCN=C1SCc1ccc(F)cc1	56*	0	14	-3	5	5	-27
CCCCCCSc1cc(-c2nc3ccc(C)cn3c2NCCCC)ccc1OC	46*	nt	nt	-2	7	21	19
CCOc1ccc(/C=C/[N+](=O)[O-])c2ccccc12	80*	0	9	-8	nt	24	2
CN(C)c1ccc(C(=O)NN2C(=O)c3ccccc3C2=O)cc1	-12	1	7	2	13	nt	nt
O=[N+]([O-])c1cc2cccnc2c2ncccc12	2	7	15	-7	-3	nt	nt
CCCCCc1ccc(OCCCC[n+]2ccc(C)cc2)c(CCCCC)c1	56*	0	-5	-2	-19	37	12
O=C(COC(=O)c1ccc(Sc2ncn[nH]2)c([N+](=O)[O-])c1)Nc1cccc(Cl)c1F	nt	nt	nt	nt	4	nt	nt
O=C(CNc1cccc2ccccc12)N/N=C/c1ccc[nH]1	15	-1	1	4	-8	nt	nt
COC(=O)[C@]12C[C@H](CC(=O)NCc3cccc4ccccc34)C(=O)N(Cc3ccco3)C1=C[C@H](COCc1ccccc1)O[C@@H]2C	nt	nt	nt	nt	-7	nt	nt
C#CCOCCOCCOCCNc1nc(N2CCOCC2)nc(N2CCN(C(=O)[C@H](CCCCN)n3cc(CN)nn3)CC2)n1	49*	nt	nt	9	10	0	7
COc1ccc2c3c([nH]c2c1)[C@]1(NCC3)C(=O)N(C)c2ccc(Cl)cc21	nt	nt	nt	nt	-5	nt	nt
COc1ccc(CCNCC(=O)Nc2ccc(C)c(Br)c2)cc1OC	6	4	4	2	13	nt	nt
CC1CCN(C(=O)CCNS(=O)(=O)c2ccc(Br)cc2)CC1	5	nt	nt	-3	-8	nt	nt
N=c1n(Cc2ccccc2)c2ccccc2n1CC(O)COc1ccc(Cl)cc1Cl (stereo not given)	52*	nt	nt	nt	-5	38	-18
Cc1cccc(N2CC(C(=O)Nc3ccc(S(=O)(=O)N4CCCCC4)cc3)CC2=O)c1C (stereo not given)	19	0	1	1	-8	nt	nt
COc1cc(C(=O)NC(C)c2ccc(-n3ccnc3)cc2)cc(OC)c1C (stereo not given)	41*	-2	28	-2	-3	22	6
CCC(C)(C)c1ccc(OCCCC[n+]2ccccc2)c(C(C)(C)CC)c1	51*	2	2	-7	-9	31	17
CN(C)S(=O)(=O)N(CC(=O)Nc1ccccc1F)c1ccccc1	3	3	4	-1	3	nt	nt
COc1cc(-c2c(C#N)c(=O)[nH]c3c2c(C)nn3-c2ccccc2)ccc1O	42*	0	-19	-1	1	43*	1	Fluor interf inh=>100
O=c1[nH]c(C2CCN(S(=O)(=O)c3ccc(C(F)(F)F)cc3)CC2)nc2c1nnn2Cc1cccc(F)c1	17	3	3	-3	0	nt	nt
Cc1[nH]n(-c2ccccc2)c(=O)c1/C=N/NC(=O)c1cccc(F)c1	62*	2	-1	-7	3	67*	0	Fluor interf inh=>100
SMILES	Apaf1 inhib	CTSL1 counter	GSTO1 inh	PAD4 FP inh	TDP2 inh	Apaf-1 inh conf	Rh110 quench	others
Cc1[nH]n(-c2ccccc2)c(=O)c1/C=N/NC(=O)c1ccc(O)cc1O	73*	2	5	-2	nt	84*	9	Fluor interf inh=>100
Cc1cc(C)c2sc(N(CCN(C)C)C(=O)CCS(=O)(=O)c3ccccc3)nc2c1	53*	14	2	4	8	7	7
COc1ccc(-c2sc3cc4c(cc3c2C#CC2(N)CCCCC2)OCO4)cc1	72*	nt	nt	-1	2	35	8
CCc1ccc(OCC(O)CN2CCC(CN3C(=O)c4cccc5cccc(c45)C3=O)CC2)cc1 (stereo not given)	42*	-1	7	1	1	13	-10
C[C@H]1[C@@H](OC(=O)N2CCCC2)CC[C@@]23CCCN2C(=O)CCC[C@@H]13	nt	nt	nt	nt	-1	nt	nt
CCC(C)NC(=O)C(Cc1ccccc1)NS(=O)(=O)c1ccc2c(c1)CCC(=O)N2 (stereo not given)	-9	-1	5	-1	11	nt	nt
Cc1cccc(OCC(O)Cn2c(=N)n(Cc3ccccc3)c3ccccc32)c1 (stereo not given)	58*	2	5	-1	-24	11	11
CC12COC3(P(=O)(c4ccccc4)c4ccccc4)CC1CCC23CP(=O)(c1ccccc1)c1ccccc1 (stereo not given)	41*	-1	-2	1	-10	14	8
Cc1ccc2nc(-c3ccc(NC(=S)NC4CC(C)(C)NC(C)(C)C4)cc3)sc2c1	50*	10	-20	-1	-14	42*	10	Fluor interf inh=>100
c1cc2c3c(cccc3c1)NC1(CCC3(CC1)Nc1cccc4cccc(c14)N3)N2	40*	0	28	-13	2	45*	8	Fluor interf inh=>100

From PubChem BioAssay
